Screens from PubChem BioAssay.
V-ATPase pHluor: alters yeast V-ATPase proton transport. S. cerevisiae, pHLuorin cytosolic pH fluorescence. response, % at 10 µM. 0.37% of 350,000 active. AID 504577; in the data active means response mostly above about 7.3%, no sharp cut-off; inactive means mostly below about 5.4%; further: actives read high
rCAG RNA binder: molecules binding r(CAG) RNA repeats | inhibition, % at 3 µM | r(CAG) RNA repeat, TO-PRO-1 dye displacement fluorescence | 1.3% of 370,000 active;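 active means inhibition above the plate cutoff, the mean of all test compounds on that plate plus 3 SD, cut at about 35% in these data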;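 further: 0% = DMSO alone and 100% = 100 µM mitoxantrone as full dye displacement; higher means more dye released from RNA so lower well fluorescence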
Granule exo inh: blocks lytic granule exocytosis; AID 651702; 0.66% of 360,000 active; TALL-104 LAMP-1 surface exposure, flow cytometry; cells stimulated with thapsigargin and PMA; inhibition, % at 10 µM;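 active means inhibition above about 55%, limit read from the data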
T cell HTS: modulates CD8 T cell binding to vesicles; 2C CD8+ T cell-vesicle binding, flow cytometry; stronger effect = lower value; response (vesicle binding), % at 7 µM; 0.068% of 330,000 active; AID 2052;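 active means response, share of CD8 T cells binding vesicles, and their 90th percentile fluorescence all below set limits, cut at about 80% in these data, passing the limit was not always enough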;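 further: values below 100% mean blocked vesicle binding to the CD8+ T cells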
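incubation = binding step 1.5 h, 37 °C, antibody labelling 20 min, ice | test system = 2C mouse CD8+ T cells | read-out basis = percent CD8+ FL2 mean versus row control | controls = Peptide-free naked vesicles (low) and QL9 vesicles with 0.7% DMSO vehicle (high) | detection = flow cytometry of vesicle-bound cells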
MPTP inh: blocks calcium-induced mitochondrial swelling; isolated mouse mitochondria, Ca2+ swelling absorbance, 30 min; inhibition, % at 10 µM; 1.4% of 360,000 active;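 active means inhibition of 50% or more, scaled per plate between neutral and stimulator controls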;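 further: 0% = DMSO wells given calcium and 100% = 1 mM EGTA wells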
Beta2AR agonist: human beta-2 adrenergic receptor agonism by FAP | 0.43% of 340,000 active | response, % (no concentration beside the values) | P07550 | Am2.2-beta2AR cells, FAP receptor internalization, flow cytometry;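 active means response above a set limit, near 3 SD of response in nonfluorescent compounds, cut at about 42% in these data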
Target sequence (P07550 whole entry, looked up): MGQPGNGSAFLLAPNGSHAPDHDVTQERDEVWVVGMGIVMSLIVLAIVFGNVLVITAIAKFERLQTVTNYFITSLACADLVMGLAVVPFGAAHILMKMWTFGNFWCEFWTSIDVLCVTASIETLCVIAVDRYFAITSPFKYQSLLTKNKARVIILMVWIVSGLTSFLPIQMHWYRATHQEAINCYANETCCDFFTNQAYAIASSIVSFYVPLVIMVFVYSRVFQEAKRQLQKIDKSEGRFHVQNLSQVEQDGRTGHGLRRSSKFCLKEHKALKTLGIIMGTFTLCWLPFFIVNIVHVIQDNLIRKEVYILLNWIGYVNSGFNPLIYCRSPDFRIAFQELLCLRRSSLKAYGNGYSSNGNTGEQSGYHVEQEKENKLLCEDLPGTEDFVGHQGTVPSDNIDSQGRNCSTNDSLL
rCAG binder conf: r(CAG) RNA repeat binding, confirmation | shares compounds with rCAG RNA binder | TO-PRO-1 dye displacement fluorescence | inhibition, % at 3 µM | 70% of 4,300 active | AID 652065;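 active means inhibition above a per-plate cutoff, the mean inhibition of sample wells plus 3 SD, cut at about 35% in these data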;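 further: loss of TO-PRO-1 fluorescence as compound displaces dye from 1x1 AA loop RNA; 0% = DMSO only wells and 100% = 100 µM mitoxantrone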
DNA CAG counter: DNA CAG dye complex inhibition counter-screen; shares compounds with rCAG RNA binder; d(CAG) DNA oligo TO-PRO-1 dye displacement, fluorescence; inhibition, % at 3 µM; 94% of 4,300 active;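 active means inhibition above its plate's cutoff, the mean test-well inhibition plus 3 SD, cut at about 4.8% in these data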;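 further: 0% = DNA dye mix with DMSO and 100% = 100 µM mitoxantrone; hits displace the dye from DNA and so lower well fluorescence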
dCAG dye DR: disrupts DNA CAG TO-PRO-1 complex in dose response; shares compounds with rCAG RNA binder; DNA CAG/GTC duplex TO-PRO-1 dye displacement fluorescence; IC50, µM; 20% of 250 active; in the data active means IC50 below about 10 µM
* marks the source's active call; other numbers are inactive results. Only some compounds are listed: those with a hit (about 3.8% of all), similar ones and a draw of the others.

`CC(=O)N1CCc2c1cccc2S(=O)(=O)NC(CC(C)C)C(=O)Nc1ccccc1C` (configuration not stated) gave rCAG RNA binder 3.
`O=C1CC(=O)OC(c2ccc([N+](=O)[O-])cc2)O1` gave V-ATPase pHluor 6, Granule exo inh -1 and MPTP inh -1.
`O=C(O)Cc1ccc(N=Nc2c(O)c(C(=O)O)cc3ccccc23)cc1` gave V-ATPase pHluor -1, rCAG RNA binder 87*, Granule exo inh inconclusive, T cell HTS 383, MPTP inh 12, Beta2AR agonist 9, rCAG binder conf 58* and DNA CAG counter 23*.
Screening Nc1nc2cc3c(cc2cc1C(=O)NCc1cccnc1)OCO3 returned rCAG RNA binder 5.
Cc1ccc(C(=O)Nc2nc(-c3ccccn3)cs2)s1 was read as V-ATPase pHluor -1, rCAG RNA binder 6, Granule exo inh 2, T cell HTS 793, MPTP inh -3 and Beta2AR agonist 12.
`COc1cc(Cl)cc(C(c2c(C(=O)O)[nH]c3ccccc23)c2c(C(=O)O)[nH]c3ccccc23)c1O` gave V-ATPase pHluor -1, rCAG RNA binder 92*, Granule exo inh 1, T cell HTS 175, MPTP inh -3, Beta2AR agonist -3, rCAG binder conf 73* and DNA CAG counter 38*.
O=C1NC(=S)S/C1=C/c1ccc(N2CCOCC2)o1 was read as V-ATPase pHluor 2, Granule exo inh 0, T cell HTS inactive, MPTP inh 40 and Beta2AR agonist -21.
For Cc1ccc(-c2cc(C(=O)Nc3ccc(S(=O)(=O)Nc4ncccn4)cc3)[nH]n2)c(O)c1C the results were V-ATPase pHluor 0, rCAG RNA binder 61*, Granule exo inh 2, T cell HTS 951, MPTP inh 5, Beta2AR agonist 25, rCAG binder conf 53* and DNA CAG counter 19*.
`CC(C)(C)c1nc2c(s1)CCc1onc(-c3ccc(Cl)cc3)c1-2` gave V-ATPase pHluor 6, rCAG RNA binder 0, Granule exo inh -5, MPTP inh 0 and Beta2AR agonist -7.
Screening C=CC[C@@]1(c2ccc(Br)cc2OC)Oc2ccccc2-c2nccnc21 returned rCAG RNA binder 6.
CCC(C)(C)c1ccc(Oc2cccc(C(=O)O)c2)cc1 was read as V-ATPase pHluor 2, rCAG RNA binder 39*, Granule exo inh 7, T cell HTS 75, MPTP inh 0, Beta2AR agonist -28, rCAG binder conf 29 and DNA CAG counter 3.
Screening COc1cccc([C@@H]2CC=C(C(=O)O)[C@H](c3ccccc3F)N2S(=O)(=O)c2ccc(C)cc2)c1 returned V-ATPase pHluor 1, rCAG RNA binder 41*, Granule exo inh -7, T cell HTS 761, MPTP inh 0, Beta2AR agonist -5, rCAG binder conf 37* and DNA CAG counter 9.0*.
For CN(C)c1ccc(-c2noc(C3CCN(S(=O)(=O)c4cccc(C(=O)O)c4)CC3)n2)cc1 the results were V-ATPase pHluor 1, rCAG RNA binder 65*, Granule exo inh -5, T cell HTS 508, MPTP inh -1, Beta2AR agonist 7, rCAG binder conf 68* and DNA CAG counter 32*.
O=C(O)c1ccccc1NC(=O)c1ccccc1Nc1ccccc1 was read as V-ATPase pHluor -1, rCAG RNA binder 83*, Granule exo inh -2, T cell HTS 221, MPTP inh 2, Beta2AR agonist -64, rCAG binder conf 67* and DNA CAG counter 29*.
`COc1ccc2ccccc2c1CN1CCN(c2ncc(Cc3ccccc3)cn2)CC1` gave rCAG RNA binder 3.
Screening O=C(NN1C(=O)/C(=C/C=C/c2ccco2)SC1=S)c1ccccc1O returned V-ATPase pHluor 3, rCAG RNA binder 94*, Granule exo inh 3, T cell HTS 475, MPTP inh 4, Beta2AR agonist -3, rCAG binder conf 93* and DNA CAG counter 77*.
C[C@@H]1/C=C/CC(=O)N2[C@H](CC(=O)N[C@@H]1c1ccccc1)C[C@@H](C)[C@H]2c1ccccc1 was read as rCAG RNA binder 4.
For O=S(=O)(Nc1nc2ccc(S(=O)(=O)N3CCCCC3)cc2s1)c1ccccc1 the results were V-ATPase pHluor 1, rCAG RNA binder 72*, Granule exo inh 2, T cell HTS 386, MPTP inh 4, Beta2AR agonist 7, rCAG binder conf 65* and DNA CAG counter 28*.
For O=C(c1ccccc1)N1CCC(Oc2cccnc2)CC1 the results were rCAG RNA binder 3.
Screening Cc1nnc(NC(=O)c2cc(-c3ccco3)nc3ccccc23)s1 returned V-ATPase pHluor 0, rCAG RNA binder 37*, Granule exo inh 12, T cell HTS 537, MPTP inh 0, Beta2AR agonist -11, rCAG binder conf 18 and DNA CAG counter 8.7*.
`Cn1cc(CCOCc2ccccn2)c2ccccc21` gave rCAG RNA binder 4.
Screening Cc1ccc(S(=O)(=O)Nc2c(C(=O)O)[nH]c3ccccc23)cc1C returned V-ATPase pHluor -2, rCAG RNA binder 46*, Granule exo inh -2, T cell HTS 309, MPTP inh 0, Beta2AR agonist -3, rCAG binder conf 34 and DNA CAG counter 11*.
CNc1ccc(/C=C(\CCC(=O)O)c2nc3ccccc3s2)cc1[N+](=O)[O-] was read as V-ATPase pHluor 3, rCAG RNA binder 78*, Granule exo inh 0, T cell HTS 210, MPTP inh 1, Beta2AR agonist 0, rCAG binder conf 82* and DNA CAG counter 39*.
Screening CC1=Nc2ccccc2/C1=C/c1c(N)n2c(S(=O)(=O)C(C)C)nsc2nc1=O returned V-ATPase pHluor 2, rCAG RNA binder 73*, Granule exo inh 4, T cell HTS 481, MPTP inh 2, Beta2AR agonist -1, rCAG binder conf 59* and DNA CAG counter 21*.
